≈ marks a conversion by molar mass, not a printed value.
What was measured:
Assay type in all cases: functional
Neisseria gonorrhoeae [1] = assay: Antimicrobial activity against […] Neisseria gonorrhoeae NGON 08-043 expressing beta-lactamase TEM-1, MLST type ST-7823 and MAST type ST-1288 by agar dilution method
In short: (§1)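 Clinical PPNG isolates from one Tokyo hospital, collected 2000–2008 and flagged as penicillinase producers by nitrocefin test. MICs of penicillin, cefixime and ceftriaxone were determined by agar dilution per an earlier method. Isolates were typed by MLST and MAST. The bla gene was PCR-amplified (annealing at 60°C, 30 cycles) and sequenced to assign the TEM allele.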

Neisseria gonorrhoeae [2] = assay: Antimicrobial activity against […] Neisseria gonorrhoeae NGON 05-042 expressing beta-lactamase TEM-1, MLST type ST-1588 and MAST type ST-4012 by agar dilution method
Neisseria gonorrhoeae [3] = assay: Antimicrobial activity against […] Neisseria gonorrhoeae NGON 08-003 expressing beta-lactamase TEM-135, MLST type ST-7823 and MAST type ST-4013 by agar dilution method; in short: as §1
Neisseria gonorrhoeae [4] = assay: Antimicrobial activity against […] Neisseria gonorrhoeae NGON 08-044 expressing beta-lactamase TEM-1, MLST type ST-7823 and MAST type ST-1288 by agar dilution method; in short: as §1
Neisseria gonorrhoeae [5] = assay: Antimicrobial activity against […] Neisseria gonorrhoeae NGON 08-041 expressing beta-lactamase TEM-1, MLST type ST-1584 and MAST type ST-1478 by agar dilution method; in short: as §1
Neisseria gonorrhoeae [6] = assay: Antimicrobial activity against […] Neisseria gonorrhoeae NGON 00-002 expressing beta-lactamase TEM-1, MLST type ST-1590 and MAST type ST-270 by agar dilution method; in short: as §1
Neisseria gonorrhoeae [7] = assay: Antimicrobial activity against […] Neisseria gonorrhoeae NGON 06-041 expressing beta-lactamase TEM-1, MLST type ST-1588 and MAST type ST-4012 by agar dilution method
Neisseria gonorrhoeae [8] = assay: Antimicrobial activity against […] Neisseria gonorrhoeae NGON 00-027 expressing beta-lactamase TEM-1, MLST type ST-1921 and MAST type ST-1817 by agar dilution method; in short: as §1
Neisseria gonorrhoeae [9] = assay: Antimicrobial activity against […] Neisseria gonorrhoeae NGON 08-046 expressing beta-lactamase TEM-1, MLST type ST-1584 and MAST type ST-1478 by agar dilution method
Neisseria gonorrhoeae [10] = assay: Antimicrobial activity against […] Neisseria gonorrhoeae NGON 04-025 expressing beta-lactamase TEM-135, MLST type ST-1597 and MAST type ST-1549 by agar dilution method

| Compound | MIC (Neisseria gonorrhoeae [1]) [µg/mL] | MIC (Neisseria gonorrhoeae [2]) [µg/mL] | MIC (Neisseria gonorrhoeae [3]) [µg/mL] | MIC (Neisseria gonorrhoeae [4]) [µg/mL] | MIC (Neisseria gonorrhoeae [5]) [µg/mL] | MIC (Neisseria gonorrhoeae [6]) [µg/mL] | MIC (Neisseria gonorrhoeae [7]) [µg/mL] | MIC (Neisseria gonorrhoeae [8]) [µg/mL] | MIC (Neisseria gonorrhoeae [9]) [µg/mL] | MIC (Neisseria gonorrhoeae [10]) [µg/mL] |
| --- | --- | --- | --- | --- | --- | --- | --- | --- | --- | --- |
| CO/N=C(\C(=O)N[C@@H]1C(=O)N2C(C(=O)O)=C(CSc3nc(=O)c(O)nn3C)CS[C@H]12)c1csc(N)n1 [CEFTRIAXONE] | 0.064 (≈ 0.115 µM) | 0.064 (≈ 0.115 µM) | 0.032 (≈ 0.0577 µM) | 0.064 (≈ 0.115 µM) | 0.004 (≈ 0.00721 µM) | 0.016 (≈ 0.0289 µM) | 0.032 (≈ 0.0577 µM) | 0.008 (≈ 0.0144 µM) | 0.032 (≈ 0.0577 µM) | ≤ 0.004 |
| C=CC1=C(C(=O)O)N2C(=O)[C@@H](NC(=O)/C(=N\OCC(=O)O)c3csc(N)n3)[C@H]2SC1 [CEFIXIME] | 0.064 (≈ 0.141 µM) | 0.25 (≈ 0.551 µM) | 0.032 (≈ 0.0706 µM) | 0.064 (≈ 0.141 µM) | 0.008 (≈ 0.0176 µM) | 0.032 (≈ 0.0706 µM) | 0.25 (≈ 0.551 µM) | 0.008 (≈ 0.0176 µM) | 0.25 (≈ 0.551 µM) | 0.004 (≈ 0.00882 µM) |
| CC1(C)S[C@@H]2[C@H](NC(=O)Cc3ccccc3)C(=O)N2[C@H]1C(=O)O [PENICILLIN G] | > 64 | 64 (≈ 191 µM) | > 64 | > 64 | 64 (≈ 191 µM) | 16 (≈ 47.8 µM) | 32 (≈ 95.7 µM) | > 64 | 64 (≈ 191 µM) | > 64 |

From ChEMBL document CHEMBL1275604, “Identification of TEM-135 beta-lactamase in penicillinase-producing Neisseria gonorrhoeae strains in Japan” (2010)
